Experimental data: ChEMBL document CHEMBL1153057, “Chemical constituents of propolis from Myanmar and their preferential cytotoxicity against a human pancreatic cancer cell line” (2009)
Activity calls are given as the source filed them. The rule behind the calls is not given here.

What was measured:
PANC-1 [1] = assay: Cytotoxicity against human PANC1 cells in nutrient-deprived condition assessed as 100% cell death after 24 hrs by WST8 assay; type: functional
How it was run: (§1)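 PANC-1 cells, 2 × 10⁴ per well, grown 24 h in DMEM at 37 °C under 5% CO2, PBS-washed, then switched to DMEM or nutrient-deprived medium (glucose-, amino acid- and serum-free salts, vitamins, 25 mM HEPES, pH 7.4) holding serial dilutions for 24 h. Viability by WST-8 (10% in DMEM, 3 h, A450), blank-corrected against untreated control, mean of three wells. PC100/PC50 = concentration killing 100%/50% of cells preferentially in NDM.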

PANC-1 [2] = assay: Cytotoxicity against human PANC1 cells in nutrient-deprived condition assessed as 50% cell death after 24 hrs by WST8 assay; type: functional; how it was run: as §1
PANC-1 [3] = assay: Cytotoxicity against human PANC1 cells in nutrient-deprived condition assessed as complete preferential cell death at 6.25 uM within 24 hrs of starvation by WST8 assay; type: functional
PANC-1 [4] = assay: Cytotoxicity against human PANC1 cells in nutrient-deprived condition assessed as complete preferential cell death at 50 uM within 6 hrs of treatment by WST8 assay; type: functional
PANC-1 [5] = assay: Induction of apoptosis in human PANC1 cells in nutrient deprived condition assessed as morphological changes at 6.25 uM within 24 hrs of treatment using phase contrast microscopy by WST8 assay; type: functional, cell-based

| SMILES | CD100 (PANC-1 [1]) [µM] | PC50 (PANC-1 [2]) [µM] | Activity (PANC-1 [3]) [%] | Activity (PANC-1 [4]) [%] | Activity (PANC-1 [5]) |
| --- | --- | --- | --- | --- | --- |
| C[C@H](CC/C=C(\CO)C(=O)O)[C@H]1CC[C@@]2(C)[C@@H]3CC[C@H]4C(C)(C)[C@H](O)CC[C@@]45C[C@@]35CC[C@]12C | 25 | 15.5 |  |  |  |
| C[C@H](CC/C=C(\CO)C(=O)O)[C@H]1CC[C@@]2(C)[C@@H]3CC[C@@H]4[C@@]5(CCC(=O)[C@@]4(C)CO)C[C@@]35CC[C@]12C | >100 | >100 |  |  |  |
| O=c1[nH]cc(F)c(=O)[nH]1 [FLUOROURACIL] | >100 | >100 |  |  |  |
| C/C(=C\CC[C@@H](C)[C@H]1CC[C@@]2(C)[C@@H]3CC[C@@H]4[C@@]5(CCC(=O)[C@@]4(C)CO)C[C@@]35CC[C@]12C)C(=O)O | >100 | >100 |  |  |  |
| C[C@H](CC/C=C(\CO)C(=O)O)[C@H]1CC[C@@]2(C)[C@@H]3CC[C@H]4C(C)(C)[C@@H](O)CC[C@@]45C[C@@]35CC[C@]12C | >100 | >100 |  |  |  |
| COc1cc(C[C@H]2C(=O)OC[C@@H]2Cc2ccc(OC)c(OC)c2)ccc1O [ARCTIGENIN] | 1 | 0.4 |  |  |  |
| C/C(=C\C(O)C[C@@H](C)[C@H]1CC[C@@]2(C)[C@@H]3CC[C@H]4C(C)(C)[C@@H](O)CC[C@@]45C[C@@]35CC[C@]12C)C(=O)O (stereo partly specified) | >100 | >100 |  |  |  |
| CC(C)=CCc1cc([C@@H]2CC(=O)c3c(O)cc(O)c(CC=C(C)C)c3O2)ccc1O [LESPEDEZAFLAVANONE B] | 25 | 19.8 |  |  |  |
| C/C(=C\CC(O)[C@@H](C)[C@H]1CC[C@@]2(C)[C@@H]3CC[C@H]4C(C)(C)[C@H](O)CC[C@@]45C[C@@]35CC[C@]12C)C(=O)O (stereo partly specified) | 25 | 13.4 |  |  |  |
| C/C(C=O)=C\CC[C@@H](C)[C@H]1CC[C@@]2(C)[C@@H]3CC[C@H]4C(C)(C)[C@@H](O)CC[C@@]45C[C@@]35CC[C@]12C | >100 | >100 |  |  |  |
| C/C(=C/C=C/[C@@H](C)[C@H]1CC[C@@]2(C)[C@@H]3CC[C@H]4C(C)(C)C(=O)CC[C@@]45C[C@@]35CC[C@]12C)C(=O)O | 6.3 | 4.3 | 100 | 100 | Active |
| C/C(=C\CC[C@@H](C)[C@H]1CC[C@@]2(C)[C@@H]3CC[C@H]4C(C)(C)[C@@H](O)CC[C@@]45C[C@@]35CC[C@]12C)C(=O)O [MANGIFEROLIC ACID] | >100 | >100 |  |  |  |
| CC(C)=CCc1c(O)cc(O)c2c1O[C@H](c1ccc(O)cc1)CC2=O [SOPHORAFLAVANONE B] | 50 | 39.4 |  |  |  |
| C/C(=C\CC[C@@H](C)[C@H]1CC[C@@]2(C)[C@@H]3CC[C@H]4C(C)(C)C(=O)CC[C@@]45C[C@@]35CC[C@]12C)C(=O)O [MANGIFERONIC ACID] | >100 | >100 |  |  |  |
| C/C(=C\CC[C@@H](C)[C@H]1CC[C@@]2(C)[C@@H]3CC[C@H]4C(C)(C)[C@H](O)CC[C@@]45C[C@@]35CC[C@]12C)C(=O)O [ISOMANGIFEROLIC ACID] | 25 | 13.7 |  |  |  |
| CC(=O)O[C@H]1C(=O)[C@@]2(C)[C@H]([C@H](OC(=O)c3ccccc3)[C@]3(O)C[C@H](OC(=O)[C@H](O)[C@@H](NC(=O)c4ccccc4)c4ccccc4)C(C)=C1C3(C)C)[C@]1(OC(C)=O)CO[C@@H]1C[C@@H]2O [PACLITAXEL] | >100 | >100 |  |  |  |
| C[C@H](CC/C=C(\CO)C(=O)O)[C@H]1CC[C@@]2(C)[C@@H]3CC[C@H]4C(C)(C)C(=O)CC[C@@]45C[C@@]35CC[C@]12C | 50 | 38.5 |  |  |  |
| COc1ccc([C@@H]2CC(=O)c3c(O)cc(O)c(CC=C(C)C)c3O2)cc1CC=C(C)C | 12.5 | 7.9 |  |  |  |
| C/C(=C\C(O)C[C@@H](C)[C@H]1CC[C@@]2(C)[C@@H]3CC[C@H]4C(C)(C)C(=O)CC[C@@]45C[C@@]35CC[C@]12C)C(=O)O (stereo partly specified) | 50 | 28 |  |  |  |
